Screening data deposited in PubChem BioAssay by Broad Institute.
AF4-AF9 inh: inhibitors of AF4 peptide binding to AF9, primary screen, biochemical, AlphaScreen, biotin-AF4 peptide, FLAG-AF9, single point; Protein AF-9 (Homo sapiens), P42568; inhibition, % at 10 µM; hit rate 0.47% among 350,000;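 active = every replicate reaching a set inhibition limit, whatever the replicate mean, cut at about 25% in these data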
INS-1E GSIS act: GLuc luminescence reporter in INS-1E cells, primary screen for activators of glucose-dependent secretion of insulin. AID 743287, 2014. INS-1E GLuc reporter insulin secretion, 2-3 h. activation, % at 16.6 µM. hit rate 0.61% among 370,000;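 active = lowest replicate activation of at least 40%, so every replicate reaches that level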
S100A4 MyoIIA: inhibitors of S100A4-myosin IIA peptide binding, primary screen, biochemical, fluorescence polarization, TAMRA-MyoIIA peptide; Protein S100-A4 (Homo sapiens), P26447; inhibition, % at 10.7 µM; hit rate 0.14% among 360,000; AID 652163, 2013;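 active = mean inhibition of at least 70% across replicates, with every replicate also reaching that level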
Target sequence (P26447 whole entry, looked up): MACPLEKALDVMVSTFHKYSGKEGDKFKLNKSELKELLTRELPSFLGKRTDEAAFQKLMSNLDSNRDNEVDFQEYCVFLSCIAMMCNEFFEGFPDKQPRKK
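assay system = human S100A4 monomer with TAMRA-labelled myosin IIA peptide | also added = labelled myosin peptide probe, 5 nM | incubation = 5 min between mix addition and reading | control set = DMSO and TFP controls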
RAD52 inh: RAD52 DNA annealing inhibitors, primary screen, biochemical, FRET, single point, set 2 | DNA repair protein RAD52 homolog (Homo sapiens), P43351 | recombinant RAD52 DNA annealing, FRET fluorescence | inhibition, % at 18.7 µM | hit rate 0.46% among 360,000;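 active = every replicate showing at least 50% inhibition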
Target sequence (P43351 whole entry, looked up): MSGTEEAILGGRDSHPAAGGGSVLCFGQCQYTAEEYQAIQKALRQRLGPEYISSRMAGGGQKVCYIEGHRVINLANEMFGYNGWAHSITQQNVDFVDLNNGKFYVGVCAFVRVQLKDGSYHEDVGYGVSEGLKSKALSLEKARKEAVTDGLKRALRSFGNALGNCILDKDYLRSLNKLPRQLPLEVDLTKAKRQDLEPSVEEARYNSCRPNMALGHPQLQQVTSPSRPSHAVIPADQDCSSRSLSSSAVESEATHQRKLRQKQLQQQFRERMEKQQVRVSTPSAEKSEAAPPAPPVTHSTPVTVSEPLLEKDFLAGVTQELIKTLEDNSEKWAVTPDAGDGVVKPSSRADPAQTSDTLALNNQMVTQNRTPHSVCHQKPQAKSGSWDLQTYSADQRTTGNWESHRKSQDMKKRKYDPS
RAD54 branch: inhibitors of human RAD54 branch migration, primary screen, biochemical, fluorescence, single point. inhibition, % at 10.4 µM. RAD54 Holliday junction branch migration, FAM/BHQ fluorescence. hit rate 0.14% among 360,000. AID 602329, 2012;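 active = mean normalized replicate activity at least 40 and at least half of replicates scoring 40 or more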;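 also: inhibitors cause a drop in the FAM fluorescence signal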
A number is an active result. Hits are enriched below; roughly 1.3% of the tested compounds scored in any of these assays.

What do the screens show for `CN1C(=O)c2cc(NC(=O)C3CCCC3)ccc2OC[C@@H]2O[C@H](CC(=O)NCC3CC3)CC[C@H]21`?
AF4-AF9 inh: inactive; INS-1E GSIS act: inactive; S100A4 MyoIIA: inactive; RAD52 inh: inactive; RAD54 branch: inactive

How did CC(=O)N(/N=C/c1cccc(C)c1)c1nc(-c2ccc(Br)cc2)cs1 do in these assays?
INS-1E GSIS act: 110.2; RAD54 branch: inactive

Results for Cc1noc(C)c1S(=O)(=O)NC(=O)C1(C)CCN1C(=O)C1(c2ccc(Cl)cc2)CCC1 (centres undefined) ?
AF4-AF9 inh: inactive; INS-1E GSIS act: 55; S100A4 MyoIIA: inactive; RAD52 inh: inactive; RAD54 branch: inactive

Results for CO[C@H]1CN(C)C(=O)c2ccc(NC(=O)NC(C)C)cc2OC[C@@H](C)N(Cc2ccccn2)C[C@H]1C ?
AF4-AF9 inh: inactive; INS-1E GSIS act: inactive; S100A4 MyoIIA: inactive; RAD52 inh: inactive; RAD54 branch: inactive

What do the screens show for `COc1ccccc1CNS(=O)(=O)c1cc(-c2cc(C)no2)ccc1C(C)C`?
AF4-AF9 inh: inactive; INS-1E GSIS act: 46; S100A4 MyoIIA: inactive; RAD52 inh: inactive; RAD54 branch: inactive

Results for O=[N+]([O-])c1ccc(-c2nc(NCC3CCCO3)c3ccccc3n2)cc1 (centres undefined) ?
INS-1E GSIS act: 44; S100A4 MyoIIA: inactive; RAD52 inh: inactive

What do the screens show for `CC(C)C#Cc1ccc([C@H]2[C@@H](CO)N3C(=O)CN(C(=O)Cc4cccnc4)C[C@@H]23)cc1`?
INS-1E GSIS act: inactive

Results for O=C(NCCCN1CCOCC1)c1cc(-c2ccc(F)cc2)on1 ?
INS-1E GSIS act: inactive; RAD54 branch: inactive

Results for C[C@@H]1CN([C@@H](C)CO)C(=O)Cc2cc(NC(=O)Nc3ccc4c(c3)OCO4)ccc2O[C@H]1CN(C)Cc1ccc2c(c1)OCO2 ?
AF4-AF9 inh: 25.4; INS-1E GSIS act: inactive; S100A4 MyoIIA: inactive; RAD52 inh: inactive; RAD54 branch: inactive

What do the screens show for `CCCNC(=O)N1CC2(CN(Cc3cccc(OC)c3)C2)c2c([nH]c3cc(OC)ccc23)[C@@H]1CO`?
AF4-AF9 inh: 32; INS-1E GSIS act: inactive; S100A4 MyoIIA: inactive; RAD52 inh: inactive

Results for COc1ccc(NC(=O)Nc2cccc3c2O[C@H](CN(C)Cc2ccc4c(c2)OCO4)[C@@H](C)CN([C@@H](C)CO)C3=O)cc1 ?
AF4-AF9 inh: inactive; INS-1E GSIS act: inactive; S100A4 MyoIIA: 118; RAD52 inh: inactive; RAD54 branch: inactive

Results for COc1ccc2c3c(n(C)c2c1)[C@@H](CO)N(C(=O)Nc1ccc(F)cc1)CC31CCN(C)CC1 ?
AF4-AF9 inh: inactive; INS-1E GSIS act: inactive; S100A4 MyoIIA: 82; RAD52 inh: inactive

What do the screens show for `COc1cccc(-c2cnc3c(c2)C(=O)N([C@H](C)CO)C[C@H](C)[C@H](CN(C)C)O3)c1`?
AF4-AF9 inh: inactive; INS-1E GSIS act: inactive; S100A4 MyoIIA: inactive; RAD52 inh: inactive; RAD54 branch: inactive

Results for COc1cccc(-c2ccc3c(c2)[C@H]2[C@H](CCN2C(=O)Nc2ccccc2OC)[C@H](CO)N3C)c1 ?
AF4-AF9 inh: inactive; INS-1E GSIS act: inactive; S100A4 MyoIIA: inactive; RAD52 inh: 51; RAD54 branch: inactive

Results for CC1(C(=O)NS(=O)(=O)c2ccccc2Cl)CCN1C(=O)C1(c2ccccc2)CC1 (centres undefined) ?
AF4-AF9 inh: inactive; INS-1E GSIS act: inactive; S100A4 MyoIIA: inactive; RAD52 inh: inactive; RAD54 branch: inactive

Results for Cc1ccc(S(=O)(=O)Nc2ccc3c(c2)CC(=O)N([C@@H](C)CO)C[C@@H](C)[C@H](CN(C)Cc2ccc(-c4ccccc4)cc2)O3)cc1 ?
AF4-AF9 inh: inactive; S100A4 MyoIIA: inactive; RAD52 inh: 83.2; RAD54 branch: inactive

What do the screens show for `C[C@H](CO)N1C[C@H](C)[C@@H](CN(C)Cc2cccc(F)c2)Oc2ncc(C#C[C@@H](C)O)cc2C1=O`?
AF4-AF9 inh: inactive; INS-1E GSIS act: inactive; S100A4 MyoIIA: 141; RAD52 inh: inactive; RAD54 branch: inactive

What do the screens show for `CN1C(=O)c2cc(NC(=O)C3CCC3)ccc2OC[C@@H]2O[C@@H](CC(=O)NCC3CCCCC3)CC[C@H]21`?
AF4-AF9 inh: inactive; INS-1E GSIS act: inactive; S100A4 MyoIIA: inactive; RAD52 inh: inactive

How did O=C1c2cccnc2C(Nc2ccccc2)N1Cc1ccco1 (centres undefined) do in these assays?
RAD54 branch: inactive

Results for COc1ccc(CN2CC3(C2)CN(C(=O)CN(C)C)[C@@H](CO)c2[nH]c4cc(OC)ccc4c23)cc1 ?
AF4-AF9 inh: inactive; INS-1E GSIS act: inactive; S100A4 MyoIIA: inactive; RAD52 inh: 67.5

What do the screens show for `Cc1ccc(-c2cc(C(=O)NCc3cnn(C)c3)c3cc(Br)ccc3n2)cc1`?
INS-1E GSIS act: 334.9; RAD54 branch: inactive

What do the screens show for `C=CCn1c(SCC(=O)N2CCN(C(=O)OCC)CC2)nc2c([nH]c3ccccc32)c1=O`?
AF4-AF9 inh: inactive; INS-1E GSIS act: 43; S100A4 MyoIIA: inactive; RAD52 inh: inactive; RAD54 branch: inactive

What do the screens show for `C[C@H](CO)N1C[C@H](C)[C@@H](CN(C)Cc2ccncc2)Oc2ncc(-c3ccc(C#N)cc3)cc2C1=O`?
AF4-AF9 inh: inactive; INS-1E GSIS act: inactive; S100A4 MyoIIA: inactive; RAD52 inh: inactive; RAD54 branch: inactive

How did COc1cc(C)c(C)cc1S(=O)(=O)N1CCCCC1c1cccnc1 (centres undefined) do in these assays?
INS-1E GSIS act: 57; RAD54 branch: inactive

What do the screens show for `CCCC(=O)Nc1ccc2c(c1)OC[C@@H](C)N(Cc1cncnc1)C[C@@H](C)[C@@H](OC)CN(C)C2=O`?
AF4-AF9 inh: 44; INS-1E GSIS act: inactive; S100A4 MyoIIA: inactive; RAD52 inh: inactive; RAD54 branch: inactive

How did O=C(C1CC1)N1[C@H](CO)[C@H]2c3ccccc3N(S(=O)(=O)c3ccccc3)C[C@H]21 do in these assays?
AF4-AF9 inh: inactive; INS-1E GSIS act: inactive; S100A4 MyoIIA: inactive; RAD52 inh: inactive; RAD54 branch: inactive

Results for COc1ccc(C[C@H]2CCn3cc(nn3)COC[C@H](Cc3ccccc3)NC2=O)cc1 ?
AF4-AF9 inh: inactive; INS-1E GSIS act: inactive; S100A4 MyoIIA: inactive; RAD52 inh: inactive

What do the screens show for `N#C[C@@H]1[C@H](c2ccc(-c3cncnc3)cc2)[C@H](CO)N1C(=O)Cc1ccccc1`?
AF4-AF9 inh: inactive; INS-1E GSIS act: inactive; S100A4 MyoIIA: inactive; RAD52 inh: inactive; RAD54 branch: inactive

How did Cc1cccc(Nc2nc(-c3ccc(F)c(C)c3)cs2)n1 do in these assays?
AF4-AF9 inh: inactive; INS-1E GSIS act: inactive; S100A4 MyoIIA: inactive; RAD52 inh: inactive; RAD54 branch: inactive
